Source: PMC2819655 (Bioorganic & medicinal chemistry, 2009)
Changes are numbered by the printed parent chain. Each block holds one compound with its values, some of them ahead of it.

Legend:
[1] = molecular target: T1, 26S proteasome in MDA-MB-231 cell extract (Homo sapiens, UniProt P28074); test: Proteasomal chymotrypsin-like activity in MDA-MB-231 cell extract; type: biochemical; details: for change of proteasome inhibitory activity with COMT inhibitor DNC: lysate pre-treated with 10 μM DNC for 20 minutes, Fig. 3B; for inhibition of proteasomal activity: MDA-MB-231 cell lysate with high COMT activity, 1-10 μM, 2 h, Fig. 3A
T1 sequence (P28074 60-263): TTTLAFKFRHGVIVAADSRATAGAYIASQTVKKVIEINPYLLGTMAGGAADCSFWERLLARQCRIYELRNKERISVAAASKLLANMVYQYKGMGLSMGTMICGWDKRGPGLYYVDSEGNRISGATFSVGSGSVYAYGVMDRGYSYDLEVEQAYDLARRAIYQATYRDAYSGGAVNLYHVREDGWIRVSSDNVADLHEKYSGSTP
How it was run: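 MDA-MB-231 cell extract (5.7 μg; lysate with high COMT activity) incubated with 20 μM Suc-LLVY-AMC in 20 mM Tris–HCl pH 7.5 with test compound at various concentrations or solvent, 2 h, 37°C. Chymotrypsin-like activity was measured by fluorescence at 355/460 nm. In the COMT-blocked arm, the extract was pre-treated 20 min with 10 μM 3,5-dinitrocatechol, then co-incubated with test compound for 2 h.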

[2] = test system: proteasome chymotrypsin-like activity; details: cited from earlier work
[3] = molecular target: T2, purified rabbit 20S proteasome (Oryctolagus cuniculus, UniProt G1T4Q9); test: Inhibition of purified 20S proteasome chymotrypsin-like activity; type: biochemical; details: for proteasome inhibition: even at 50 μM, Fig. 2A
T2 sequence (G1T4Q9 60-263): T1 sequence (P28074 60-263) with E197D
How it was run: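 Purified rabbit 20S proteasome (35 ng) incubated with 20 μM Suc-LLVY-AMC in 20 mM Tris–HCl pH 7.5, with test compound at various concentrations or solvent, for 2 h at 37°C. Chymotrypsin-like activity was read as fluorogenic substrate hydrolysis at 355 nm excitation and 460 nm emission.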

[4] = test system: cancer cell lines; details: a number of cancer cell lines; cited from earlier work
[5] = test system: MDA-MB-231 cells; test: MTT assay, cell proliferation; type: cell-based, human; details: for inhibition of cell proliferation: MDA-MB-231, 25 to 50 μM, 24 h, MTT, Fig. 4; for cell growth inhibition compared to non-acetylated precursors 5 and 7: MDA-MB-231, Fig. 4
How it was run: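 MDA-MB-231 cells were grown in RPMI 1640 with 10% FBS and penicillin/streptomycin at 37°C, 5% CO2. Triplicate wells were treated with test compound (25 or 50 μM) for 24 h. The medium was aspirated, then MTT (1 mg/ml) was added for 3 h at 37°C. The formazan was dissolved in DMSO and absorbance read at 540 nm.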

[6] = test system: proteasome in MDA-MB-231 cells; test: Accumulation of ubiquitinated proteins, Western blotting; type: cell-based, human; details: MDA-MB-231, 50 μM, 22 hours, compared with compound 6 and Pro-EGCG (4), Fig. 6
How it was run: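 MDA-MB-231 cells (ATCC; RPMI 1640 with 10% FBS, penicillin/streptomycin; 37°C, 5% CO2) exposed to 50 μM test compound for 22 h. Extracted proteins were analysed by Western blot with antibodies against ubiquitinated proteins, with actin as loading reference.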

Compound: O=C(O[C@@H]1Cc2c(O)cc(O)cc2O[C@@H]1c1cc(O)c(O)c(O)c1)c1cc(O)c(O)c(O)c1 [EGCG, (-)-Epigallocatechin-3-gallate, reference compound]
change of proteasome inhibitory activity with COMT inhibitor DNC [1]: improved
IC50 ([2]; read-out: IC50, chymotrypsin-like activity of the proteasome in vitro, in vitro): 0.086 to 0.194 µM
inhibition of proteasomal chymotryptic activity ([3]; Fig. 2): potently inhibited

Compound: CC(=O)Oc1cc(OC(C)=O)c2c(c1)O[C@H](c1cc(OC(C)=O)c(OC(C)=O)c(OC(C)=O)c1)[C@H](OC(=O)c1cc(OC(C)=O)c(OC(C)=O)c(OC(C)=O)c1)C2 [compound 4, peracetate of (-)-EGCG]
growth inhibitory activity relative to EGCG [4]: enhanced growth inhibitory activity
activity as a proteasome inhibitor [2]: not active
inhibition of cell proliferation [5]: 0 to 32%

Compound: CC(=O)Oc1cc(C(=O)O[C@H]2Cc3ccccc3C[C@H]2OC(=O)c2cc(OC(C)=O)c(OC(C)=O)c(OC(C)=O)c2)cc(OC(C)=O)c1OC(C)=O [compound 6]
inhibition of cell proliferation [5]: about 50%
cell growth inhibition compared to non-acetylated precursors 5 and 7 [5]: more potent

Compound: CC(=O)Oc1cc(OC(C)=O)cc(C(=O)O[C@H]2Cc3ccccc3C[C@H]2OC(=O)c2cc(OC(C)=O)cc(OC(C)=O)c2)c1 [compound 8]
accumulation of ubiquitinated proteins [6]: higher levels of ubiquitinated proteins
inhibition of cell proliferation [5]: 70-79%
cell growth inhibition compared to non-acetylated precursors 5 and 7 [5]: more potent

Compound: O=C(O[C@H]1Cc2ccccc2C[C@H]1O)c1cc(O)c(O)c(O)c1 [compound 16]
proteasome inhibition [3]: not active

Next, values leading:

inhibition of proteasomal activity [1]: 10-16%
change of proteasome inhibitory activity with COMT inhibitor DNC [1]: improved
Compound: O=C(O[C@H]1Cc2ccccc2C[C@H]1OC(=O)c1cc(O)c(O)c(O)c1)c1cc(O)c(O)c(O)c1 [compound 5]

inhibition of proteasomal activity [1]: 18-51%
change of proteasome inhibitory activity with COMT inhibitor DNC [1]: only slightly increased
Compound: O=C(O[C@H]1Cc2ccccc2C[C@H]1OC(=O)c1cc(O)cc(O)c1)c1cc(O)cc(O)c1 [compound 7]

proteasome inhibition [3]: not active
Compound: O=C(O[C@H]1Cc2ccccc2C[C@H]1O)c1cc(O)cc(O)c1 [compound 21]
